Inhibition and IC50 data for five compounds are collected here from ChEMBL document CHEMBL1127082, “3,4-Dihydroxychalcones as potent 5-lipoxygenase and cyclooxygenase inhibitors” (J Med Chem, 1993).

In general, inhibition refers to the change of the read-out against control, counted positive when it falls. By IC50 is commonly meant the concentration that gives 50% inhibition.

Experiment [1] addresses T1, Polyunsaturated fatty acid 5-lipoxygenase (Rattus norvegicus) (UniProt P12527).
T1 sequence (whole entry): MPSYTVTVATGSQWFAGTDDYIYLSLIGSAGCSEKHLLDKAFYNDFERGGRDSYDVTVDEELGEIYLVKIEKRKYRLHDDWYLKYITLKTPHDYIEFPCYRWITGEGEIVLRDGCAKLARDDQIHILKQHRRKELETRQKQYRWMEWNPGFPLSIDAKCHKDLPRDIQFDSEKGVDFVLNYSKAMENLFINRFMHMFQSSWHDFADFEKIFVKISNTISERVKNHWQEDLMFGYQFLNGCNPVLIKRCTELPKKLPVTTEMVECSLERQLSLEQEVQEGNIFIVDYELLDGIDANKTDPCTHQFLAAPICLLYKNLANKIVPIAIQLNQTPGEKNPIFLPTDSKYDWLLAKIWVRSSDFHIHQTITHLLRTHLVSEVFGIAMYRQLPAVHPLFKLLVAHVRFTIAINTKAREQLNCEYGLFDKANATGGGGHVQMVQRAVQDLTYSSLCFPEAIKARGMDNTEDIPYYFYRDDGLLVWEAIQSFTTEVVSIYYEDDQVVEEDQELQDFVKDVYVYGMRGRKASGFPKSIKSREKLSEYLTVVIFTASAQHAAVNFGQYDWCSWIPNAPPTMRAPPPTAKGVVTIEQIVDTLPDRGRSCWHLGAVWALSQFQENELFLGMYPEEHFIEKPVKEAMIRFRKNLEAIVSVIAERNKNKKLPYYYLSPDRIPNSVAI
The experiment in a line: In vitro inhibition against 5-lipoxygenase in RBL-1 cells was determined at 100 uM. Format: cell-based. In short, it runs like this:
(§1)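 Single-concentration test at 100 μM, given as percent inhibition versus control, average of two determinations. RBL-1 cell homogenate (5 × 10⁶ cells) with 2 mM CaCl2 and 0.66 mM arachidonic acid, pH 7.4 phosphate buffer, 3 min at 37 °C. 5-HETE was measured by HPLC absorbance at 235 nm.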

The species entered for the next experiment is Rattus norvegicus. The experiment in a line: Inhibition of lipid peroxidation in rat liver microsomes at 1 uM. Format: functional. (Liver microsomes are vesicles of endoplasmic reticulum, rich in cytochrome P450 enzymes.)
Experiment [2] has as its target Prostaglandin G/H synthase 1 (Ovis aries) (UniProt P05979). The experiment in a line: Inhibition of Prostaglandin G/H synthase activity in sheep seminal vesicle was determined 100 uM.
Experiment [3] deals with T1, Polyunsaturated fatty acid 5-lipoxygenase (Rattus norvegicus). The experiment in a line: In vitro inhibition against 5-lipoxygenase in RBL-1 cells was determined at 10e-4 M. Format: cell-based. In short, it runs like this: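 RBL-1 cells grown in RPMI-1640 with 10% heat-inactivated newborn calf serum at 37 °C in 5% CO2, harvested in growth phase, suspended in 50 mM phosphate buffer pH 7.4 (0.25 M sucrose, 1 mM EDTA, 2 mM glutathione) and stored at -70 °C. Homogenate (5 × 10⁶ cells), 2 mM CaCl2 and 0.66 mM arachidonic acid incubated 3 min at 37 °C. MeOH stop, 5-HETE by HPLC at 235 nm. Percent inhibition versus control at 10⁻⁴ M, mean of two determinations.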

Experiment [4] can be described thus: Inhibition of Prostaglandin G/H synthase activity in sheep seminal vesicle was determined. Format: tissue-based, Ovis aries. In short, it runs like this:
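Sheep seminal vesicle microsomes (32 μg protein) were incubated with [14C]arachidonic acid (0.1 μCi/mL) in pH 7.4 phosphate buffer containing glutathione, epinephrine and EDTA for 10 min at 37 °C. Substrate was removed by two hexane/EtOAc extractions, and aqueous-phase radioactivity was counted by scintillation.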

For experiment [5], the target named is Cyclooxygenase (Homo sapiens) (UniProt P35354+P23219). In words: Inhibition of Prostaglandin G/H synthase activity in sheep seminal vesicle was determined 10E-4 […]. Format: tissue-based. The settings on record: Ovis aries, target entry is the homologue from another species.
In experiment [6] the target is Prostaglandin G/H synthase 1 (Ovis aries) (UniProt P05979). In words: Inhibition of Prostaglandin G/H synthase activity in sheep seminal vesicle was determined. The following applies: concentration not given here. Also noted: concentration or dose not given beside the values.
Experiment [7] concerns the target T1, Polyunsaturated fatty acid 5-lipoxygenase (Rattus norvegicus). In words: In vitro inhibition against 5-lipoxygenase in RBL-1 cells was determinedb at 100 uM. Format: cell-based. The essentials:
as §1

Chain of Prostaglandin G/H synthase 1 (Ovis aries) (P05979 whole entry, looked up): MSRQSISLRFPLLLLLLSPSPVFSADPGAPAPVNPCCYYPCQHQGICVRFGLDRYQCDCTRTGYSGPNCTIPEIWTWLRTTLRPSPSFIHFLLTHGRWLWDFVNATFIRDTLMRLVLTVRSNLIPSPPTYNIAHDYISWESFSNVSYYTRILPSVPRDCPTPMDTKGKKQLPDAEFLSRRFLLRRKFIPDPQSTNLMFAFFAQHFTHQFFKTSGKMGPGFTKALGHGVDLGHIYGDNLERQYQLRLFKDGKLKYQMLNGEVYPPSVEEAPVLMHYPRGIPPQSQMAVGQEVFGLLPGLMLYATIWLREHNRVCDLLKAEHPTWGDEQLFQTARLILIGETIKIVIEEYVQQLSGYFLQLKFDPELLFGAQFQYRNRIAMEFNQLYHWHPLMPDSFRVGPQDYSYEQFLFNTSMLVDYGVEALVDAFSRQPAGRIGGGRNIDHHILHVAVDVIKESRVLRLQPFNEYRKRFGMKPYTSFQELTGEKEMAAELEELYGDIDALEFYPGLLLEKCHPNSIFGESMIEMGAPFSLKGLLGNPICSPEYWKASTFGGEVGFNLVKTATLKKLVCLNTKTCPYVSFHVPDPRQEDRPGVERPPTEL

For the compound `O=C(/C=C/c1ccccc1)c1ccccc1O`, the results for the inhibition (in experiment [1]; in the experiment filed under Rattus norvegicus; in experiment [2]) were 19%, 6% and 13%, respectively.

Take `CN1C(C(=O)Nc2ccccn2)=C(O)c2ccccc2S1(=O)=O` [PIROXICAM]: the inhibition in experiment [3] is 19%. In experiment [4], this compound showed an IC50 of 460 µM.

As for `O=c1c(O)c(-c2ccc(O)c(O)c2)oc2cc(O)cc(O)c12`, in experiment [5], the inhibition is 13%.

Take `O=C(O)c1ccccc1Nc1cccc(C(F)(F)F)c1` [FLUFENAMIC ACID]: the inhibition in experiment [3] is -0.1%. The same compound had an IC50 in experiment [4] of 19 µM.

In the case of `COc1ccc(/C=C/C(=O)c2ccccc2O)cc1O`, the inhibition is 8.6% in experiment [6], -4.5% in experiment [7] and 11% in the experiment filed under Rattus norvegicus.
